Like-named read-outs stand apart in the source and are kept apart here.
Assays:
[1] = Cell viability by MTT assay; assay type: cell-based, Felis catus; settings: cat (Felis catus), fcwf-4 cells
Summary of the method: (§1)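 fcwf-4 cells grown in DMEM with 5% FBS, penicillin/streptomycin, 5% CO2, 37 °C; 20,000 cells/well seeded, 24 h at 37 °C to confluence. Test compounds (in DMSO or double distilled water), twofold serially diluted, applied 72 h. MTT ([…]) 4 h at 37 °C, lysis overnight at room temperature, absorbance 570/655 nm. Viability = treated/untreated OD × 100; CC50 = 50% viability reduction; triplicate.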

[2] = test system: fcwf-4 cells; test: Cell viability by MTT assay; assay type: cell-based, Felis catus; settings: for Cytotoxic effect under the tested concentrations: three days of treatment, Fig. 1; for CC50: fcwf-4 cells, 72 h, MTT
Summary of the method: as §1

[3] = test system: FCoV (NTU156) in fcwf-4 cells; test: microbe, parasite or virus in culture; assay type: cell-based, feline coronavirus
[4] = 9 clinical healthy FCoV-shedding cats, 6.25 mg to 50 mg/kg/day per os, preliminary
[5] = test system: SARS-CoV; settings: read-out: IC50 on SARS-CoV; cited from earlier work
[6] = test system: FCoV (NTU156) in fcwf-4 cells; assay type: cell-based, feline coronavirus

With Nc1nc2c(ncn2COCCO)c(=O)[nH]1 [Acyclovir, acyclovir] the CC50 at 72 h [1] was at least 888 µM.
With COC(=O)N[C@H](C(=O)N[C@@H](Cc1ccccc1)[C@@H](O)CN(Cc1ccc(-c2ccccn2)cc1)NC(=O)[C@@H](NC(=O)OC)C(C)(C)C)C(C)(C)C [Atazanavir, atazanavir] the CC50 at 72 h [1] was 48.6 µM and the “Cytotoxic effect under the tested concentrations” value (“Cytotoxic effect” below) [2] was “dramatic cytotoxic effect”.
In the case of O=C1Nc2ccc(Cl)cc2[C@@](C#CC2CC2)(C(F)(F)F)O1 [Efavirenz, efavirenz], the CC50 at 72 h [1] is reported as 52.1 µM and the “Cytotoxic effect” value [2] is reported as “dramatic cytotoxic effect”.
In the case of Cc1cc(O)c2c(c1)C(=O)c1cc(O)cc(O)c1C2=O [Emodin, emodin], the CC50 at 72 h [1] is reported as 67.4 µM and the “Cytotoxic effect” value [2] is reported as “dramatic cytotoxic effect”.
In the case of O=c1[nH]c(=O)n([C@H]2C[C@H](O)[C@@H](CO)O2)cc1I [Idoxuridine, idoxuridine], the CC50 at 72 h [1] is reported as at least 141 µM.
With CC(C)(C)NC(=O)[C@@H]1CN(Cc2cccnc2)CCN1C[C@@H](O)C[C@@H](Cc1ccccc1)C(=O)N[C@H]1c2ccccc2C[C@H]1O [Indinavir, indinavir] the CC50 at 72 h [1] was at least 70.2 µM.
With Nc1ccn([C@@H]2CS[C@H](CO)O2)c(=O)n1 [Lamivudine, lamivudine] the CC50 at 72 h [1] was at least 27.3 µM.
For Cc1c(O)cccc1C(=O)N[C@@H](CSc1ccccc1)[C@H](O)CN1C[C@H]2CCCC[C@H]2C[C@H]1C(=O)NC(C)(C)C [Nelfinavir, nelfinavir], the IC50 ([3]; Alphacoronavirus 1, 72 h) is listed as 8.19 µM, the “Side effects (e.g., diarrhea or nausea)” value [4] is listed as “no obviously side effects” and the IC50 [5] is listed as 0.048 µM. For the same molecule, the CC50 at 72 h [1] was 11.5 µM, the “Cytotoxic effect” value [2] was “dramatic cytotoxic effect” and the “Number of CPE foci compared with untreated groups” value [6] was “significantly inhibited the number of CPE foci”. The “Induction of CPE foci” value ([6]; only the highest concentration, 9.41 μM, P < 0.001, […]) was “significantly blocked the induction of CPE foci”.
Molecule Cc1ccnc2c1NC(=O)c1cccnc1N2C1CC1 [Nelvirapine, nelvirapine] has a CC50 [2] of at least 46.9 µM.
With CN(C)CCCN1c2ccccc2Sc2ccccc21 [Promazine, promazine] the CC50 at 72 h [1] was at least 0.1 µM.
NC(=O)c1ncn([C@@H]2O[C@H](CO)[C@@H](O)[C@H]2O)n1 [Ribavirin, ribavirin] showed a CC50 at 72 h [1] of at least 409 µM.
In the case of CC(C)(C)NC(=O)[C@@H]1C[C@@H]2CCCC[C@@H]2CN1C[C@@H](O)[C@H](Cc1ccccc1)NC(=O)[C@H](CC(N)=O)NC(=O)c1ccc2ccccc2n1 [Saquinavir, saquinavir], the CC50 at 72 h [1] is reported as 95.8 µM and the “Cytotoxic effect” value [2] is reported as “dramatic cytotoxic effect”.
Work on Cc1cn([C@H]2C=C[C@@H](CO)O2)c(=O)[nH]c1=O [Stavudine, stavudine] yielded a CC50 at 72 h [1] of at least 55.8 µM.
In the case of Galanthus nivalis agglutinin, the IC50 [3] is reported as 8.8e-06 µM, the CC50 [2] is reported as at least 0.00192 µM and the “Inhibition of CPE foci, concentration-dependence” value ([6]; all four concentrations, […]) is reported as “strong inhibitory activities at all four concentrations”.
